{
  "source": "ChEMBL document CHEMBL5365542",
  "about": "“Difluoromethyl-1,3,4-oxadiazoles Are Selective, Mechanism-Based, and Essentially Irreversible Inhibitors of Histone Deacetylase 6” (J Med Chem, 2023)",
  "target": "T1, Histone deacetylase 6 (Danio rerio) (UniProt F8W4B7)",
  "T1 sequence (whole entry)": "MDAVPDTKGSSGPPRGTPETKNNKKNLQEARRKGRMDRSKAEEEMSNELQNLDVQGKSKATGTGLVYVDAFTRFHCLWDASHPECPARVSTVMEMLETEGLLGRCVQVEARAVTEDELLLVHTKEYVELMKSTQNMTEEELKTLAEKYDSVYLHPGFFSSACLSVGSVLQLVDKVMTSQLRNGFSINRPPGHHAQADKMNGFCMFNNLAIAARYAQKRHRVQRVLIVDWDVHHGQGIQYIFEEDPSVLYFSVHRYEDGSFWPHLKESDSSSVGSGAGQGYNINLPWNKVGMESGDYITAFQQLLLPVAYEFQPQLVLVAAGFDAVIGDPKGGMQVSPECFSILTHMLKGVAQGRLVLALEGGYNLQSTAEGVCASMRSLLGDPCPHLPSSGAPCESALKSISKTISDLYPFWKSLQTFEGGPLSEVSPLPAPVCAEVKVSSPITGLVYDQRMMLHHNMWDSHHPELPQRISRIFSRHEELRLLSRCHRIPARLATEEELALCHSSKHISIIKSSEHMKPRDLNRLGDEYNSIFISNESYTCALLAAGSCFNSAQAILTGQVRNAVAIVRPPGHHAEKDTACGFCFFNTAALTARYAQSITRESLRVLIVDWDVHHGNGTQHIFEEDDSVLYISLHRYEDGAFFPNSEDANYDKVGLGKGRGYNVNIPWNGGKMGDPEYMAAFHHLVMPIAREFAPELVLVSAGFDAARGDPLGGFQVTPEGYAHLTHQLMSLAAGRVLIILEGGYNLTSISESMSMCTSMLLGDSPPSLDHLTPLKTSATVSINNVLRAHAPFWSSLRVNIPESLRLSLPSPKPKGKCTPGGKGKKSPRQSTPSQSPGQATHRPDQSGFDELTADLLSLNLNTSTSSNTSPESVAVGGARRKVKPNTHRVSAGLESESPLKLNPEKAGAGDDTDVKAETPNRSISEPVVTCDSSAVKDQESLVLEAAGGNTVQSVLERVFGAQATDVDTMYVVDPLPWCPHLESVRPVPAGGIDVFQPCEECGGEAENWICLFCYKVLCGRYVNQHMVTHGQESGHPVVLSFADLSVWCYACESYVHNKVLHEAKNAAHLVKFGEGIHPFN",
  "assay": "Irreversible inhibition of Danio rerio HDAC6 using RHKK(Ac)-AMC as fluorogenic substrate at 100 uM preincubated for 1 hr followed by dialysis for 21 hrs and substrate addition for 30 mins by microplate reader analysis",
  "details": "Sf9",
  "outline": "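zCD2 at 1 μM was incubated with 100 μM inhibitor for 1 h, then dialysed at 4 °C against HEPES pH 7.5 buffer with 0.25% DMSO, overnight, sampled at 6 and 21 h. Each sample was mixed with 250 μM RHKK(Ac)-AMC (pre-mix level) for 30 min. Trypsin/TSA developer was then added and fluorescence read at ex 360/em 460. Triplicates.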",
  "note": "Calls of active or inactive are those of the source. No cut-off for these calls is given here.",
  "data": [
    {"molecule": "FC(F)c1nnc(-c2cnc(NCc3ccccc3)nc2)o1", "values": [
      {"measurement": "inhibition", "value": "Active"}
    ]}
  ]
}
